Measurements from different studies.
Lines come from different studies, so protocols differ.
Target: Mitogen-activated protein kinase 1 (MAPK1, Homo sapiens, UniProt P28482)

| SMILES | test | conditions | quantity | value |
| --- | --- | --- | --- | --- |
| CN(C)C1CCN(CC#Cc2nn(C3CCCC3)c3nc(NCc4ccccc4)ncc23)C1 (stereo not drawn) | enzyme activity, inhibitor, FRET | 1 µM | inhibition | 7% |
| N#CCCc1ccc2c(c1)-c1[nH]c3ccc([N+](=O)[O-])cc3c1CC(=O)N2 | cell-free assay | 0.5 µM | remaining signal | 119% |
| Cc1ccc(Nc2nccc(N(C)c3ccc4c(C)n(C)nc4c3)n2)cc1S(N)(=O)=O | enzyme activity, inhibitor | 0.3 µM | inhibition | -1% |
| Cc1ccc(C(=O)Nc2ccc(CN3CCN(C)CC3)c(C(F)(F)F)c2)cc1C#Cc1cnc2cccnn12 | enzyme activity, inhibitor | 23.5 nM | remaining activity | 100% |
| COc1ccc2c(c1)O[C@H](c1ccc(OC)c(OC)c1)C[C@@H]2NC(=O)C1(c2ccc3c(c2)OC(F)(F)O3)CC1 | cell-free assay, competition with immobilised ligand | 1 µM | remaining binding | 99% |
| O=C(Nc1cnn(-c2csc(C(=O)NC3COC3)c2)c1)Nc1c(F)cccc1Cl | enzyme activity, inhibitor | 5 µM | remaining activity | 85.9% |
| CNc1cccc2cc(C(=O)Nc3ccc(C(=O)O)cc3)c(=O)[nH]c12 | enzyme activity, inhibitor | 10 µM | inhibition | 1.3% |
| CN(c1ncccc1CNc1nc(Nc2ccc3c(c2)CC(=O)N3)ncc1C(F)(F)F)S(C)(=O)=O | enzyme activity, inhibitor | 1 µM | inhibition | 88.1% |
| CC(C)c1ccc(NC(=O)c2cccs2)c(-c2nc3ccccc3[nH]c2=O)c1 | enzyme activity, inhibitor | 1 µM | activity vs control | 110% |
| CCC(=O)N[C@H]1CC[C@@H](C(=O)N(C)c2ccc(-c3nc4ccccc4o3)cc2)C1 | cell-free assay, competition with immobilised ligand | 1 µM | remaining binding | 76% |
| CC(C)(O)[C@H]1CC[C@H](Nc2ccc3ncc(-c4cccc(C(F)(F)F)c4)n3n2)CC1 | enzyme activity, inhibitor | 1 µM | remaining activity | 96% |
| CCN(CC)CCNC(=O)c1c(C)[nH]c(/C=C2\C(=O)Nc3ccc(F)cc32)c1C | enzyme activity, inhibitor | 0.3 µM | inhibition | -6% |
| CC/C(=N\NC(=O)NCc1cccc(O)c1)c1ccc(O)c(C)c1O | enzyme activity, inhibitor | 0.1 µM | inhibition | -10.1% |
| Cc1ccc(NC(=O)c2ccc(CN3CCN(C)CC3)cc2)cc1Nc1nc(-c2cccnc2)cs1 | cell-free assay | 0.5 µM | remaining signal | 91.6% |
| CCOCCn1cc(C(=O)Nc2ccc(-n3nc(-c4cccnc4)cc3C(F)(F)F)cn2)ccc1=O | cell-free assay, competition with immobilised ligand | 1 µM | remaining binding | 100% |
| COc1cc(/C=C/C(=O)CC(=O)/C=C/c2ccc(O)c(OC)c2)ccc1O | enzyme activity, inhibitor | 1 µM | activity vs control | 75% |
| Cc1ccc(C(=O)NCc2ccsc2)cc1C#Cc1cn(C(C)C)c2ncnc(N)c12 | enzyme activity, inhibitor | 1 µM | activity vs control | 98% |

| SMILES | test | conditions | quantity | value |
| --- | --- | --- | --- | --- |
| COc1cc2ncnc(Nc3ccc(Oc4ccccc4)cc3C)c2cc1OC | enzyme activity, inhibitor | 1 µM | inhibition | -2% |
| Nc1nc(NC2CCCCC2)sc1C(=O)c1ccccc1 | enzyme activity, inhibitor | 10 µM | remaining activity | 16% |
| COc1cc(Nc2c(C#N)cnc3cc(OCCCN4CCN(C)CC4)c(OC)cc23)c(Cl)cc1Cl | cell-free assay | 0.5 µM | remaining signal | 93.7% |
| CNCc1ccccc1-c1csc([C@@H](C)Nc2nc(C)nc3cc(OC)c(OC)cc23)c1 | cell-free assay, competition with immobilised ligand | 1 µM | remaining binding | 78% |
| CCOc1cc(-c2nncn2C)ccc1Nc1ncc2cc(C)nc(NCC(C)(C)C)c2n1 | enzyme activity, inhibitor, FRET | 1 µM | inhibition | < 15% |
| COc1cc(Nc2cnc(C#N)c(O[C@H](C)CN(C)C)n2)ncc1-c1cnn(C)c1 | enzyme activity, inhibitor, radiometric | 10 µM | remaining activity | 80% |
| CC(C)(C)c1nc2c(s1)c1nc(N)ncc1c1ccc(NS(=O)(=O)c3c(F)cccc3F)c(F)c12 | enzyme activity, inhibitor, radiometric | 1 µM | remaining activity | 99% |
| Cc1cc(C)c(-n2ccn3nc(-c4cccnc4)cc23)cc1NC(=O)c1cc(C#N)cc(S(F)(F)(F)(F)F)c1 | cell-free assay, competition with immobilised ligand | 0.1 µM | remaining binding | 88.1% |
| O=C(Nc1cnn(-c2csc(C(=O)NC3COC3)c2)c1)Nc1ccccc1Cl | enzyme activity, inhibitor | 5 µM | remaining activity | 110% |
| O=C(NCCCC1CCCCC1)c1ccc(CNC(=O)c2cnn(-c3ccccc3)c2C(F)(F)F)cc1 | cell-free assay, competition with immobilised ligand | 0.1 µM | remaining binding | 93% |
| O=C1Cc2c([nH]c3ccc(Br)cc23)-c2ccccc2N1 | cell-free assay | 0.5 µM | remaining signal | 90.5% |
| Oc1cccc(-c2nc(N3CCOCC3)c3oc4ncccc4c3n2)c1 | enzyme activity, inhibitor | 10 µM | remaining activity | 106% |
| CCc1ccccc1C(=O)Nc1n[nH]c2c(C)c(F)c(C3C(C#N)=C(C)N(C)C(C)=C3C#N)cc12 | cell-free assay, competition with immobilised ligand | 1 µM | remaining binding | 86% |
| COc1cc2c(cc1OC)-c1[nH]nc(Nc3cccc(F)c3)c1C2 | cell-free assay | 0.5 µM | remaining signal | 85.1% |
| Cc1noc([C@H]2C[C@@H](c3ccc(C(F)(F)F)cc3)CN(C(=O)N3CCS(=O)(=O)C3)C2)n1 | cell-free assay, competition with immobilised ligand | 1 µM | remaining binding | 100% |
| Nc1nc(Nc2ccccc2)sc1C(=O)c1c(F)cccc1F | enzyme activity, inhibitor | 10 µM | remaining activity | 68% |
